# Test results as given in ChEMBL document CHEMBL1125252, “Synthesis and anti-HIV-1 activity of 4,5,6,7-tetrahydro-5-methylimidazo[4,5,1-jk][1,4]benzodiazepin- 2(1H)-one (TIBO) derivatives” (J Med Chem, 1991).
# How the values were obtained:
# [1] = tested on: Human immunodeficiency virus 1; assay: Effective concentration required to achieve 50% protection of MT-4 cells against the cytopathic effect of HIV-1.; format: functional, organism-based; conditions: Human immunodeficiency virus 1, MT4
# Procedure, shortened: (§1)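 MT-4 cells were infected with HIV-1 or mock-infected, then incubated with a range of test-compound concentrations. IC50 is the concentration giving 50% protection against HIV-1-induced cytopathic effect. CC50 is the concentration reducing viability of mock-infected cells by 50%. SI is CC50/IC50. Most determinations were run in duplicate and averaged.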
# [2] = tested on: MT4; assay: (§2) Cytotoxic concentration required to reduce the viability of mock-infected MT-4 cells by 50%.; format: functional; conditions: Homo sapiens; procedure, shortened: as §1
# [3] = tested on: MT4; assay: Selectivity index measured as the ratio of CC50/IC50 values.; format: functional; procedure, shortened: as §1
# [4] = tested on: MT4; assay: Effective concentration required to achieve 50% protection of MT-4 cells against the cytopathic effect of HIV-1; I = Inactive; format: functional, cell-based, Homo sapiens; procedure, shortened: as §1
# [5] = tested on: MT4; assay: as §2; format: functional, cell-based; conditions: Homo sapiens; procedure, shortened: as §1
IC50 [1] [µM],SMILES,CC50 [2] [µM],Selectivity index [3],IC50 [4],CC50 [5] [µM]
855,COC(=O)CN1Cc2cccc3nc(O)n(c23)CC1C (configuration not stated),925,,,
5.5,O=c1[nH]cnc2c1ncn2[C@H]1CC[C@@H](CO)O1 [DIDANOSINE],1050,191,,
,C[C@@H]1Cn2c(O)nc3cccc(c32)CN1,901,,Not Active,
,C/C=C/C=C/CN1Cc2cccc3nc(O)n(c23)CC1C (configuration not stated),378,,Not Active,
,CC1Cn2c(O)nc3cccc(c32)CN1C/C=C/c1ccccc1 (configuration not stated),> 783,,Not Active,
,C=C(CN1Cc2cccc3nc(O)n(c23)CC1C)c1ccccc1 (configuration not stated),3,,Not Active,
,CC1Cn2c(O)nc3cccc(c32)CN1CCO (configuration not stated),776,,Not Active,
,C#C/C(C)=C/CN1Cc2cccc3nc(O)n(c23)CC1C (configuration not stated),18,,Not Active,
47,C=C(C)CN1Cc2cccc3[nH]c(=O)n(c23)CC1C (configuration not stated),665,15,,
,C#C/C=C/CN1Cc2cccc3nc(O)n(c23)CC1C (configuration not stated),370,,Not Active,
,C=C(CN1Cc2cccc3nc(O)n(c23)CC1C)C(C)C (configuration not stated),18,,Not Active,
,C[C@H]1Cn2c(O)nc3cccc(c32)CN1,901,,Not Active,
,CC(=O)N1Cc2cccc3nc(O)n(c23)CC1C (configuration not stated),175,,Not Active,
19,C=C(C)CN1Cc2cccc3[nH]c(=O)n(c23)C[C@@H]1C,222,11,,
,CC(C)CN1Cc2cccc3nc(O)n(c23)CC1C (configuration not stated),82,,Not Active,
29,C/C=C(/C)CN1Cc2cccc3nc(O)n(c23)CC1C (configuration not stated),106,4,,
,CC1Cn2c(O)nc3cccc(c32)CN1CC#N (configuration not stated),508,,Not Active,
44,CC1Cn2c(O)nc3cccc(c32)CN1CC1CC1 (configuration not stated),588,13,,
,C=CCN1Cc2cccc3[nH]c(=O)n(c23)C[C@H]1C,,,Not Active,592
,CC1Cn2c(O)nc3cccc(c32)CN1Cc1ncc[nH]1 (configuration not stated),685,,Not Active,
,CC1Cn2c(O)nc3cccc(c32)CN1Cc1ccc[nH]1 (configuration not stated),92,,Not Active,
70,C=CCN1Cc2cccc3[nH]c(=O)n(c23)CC1C (configuration not stated),670,10,,
12.5,CC(C)=CCN1Cc2cccc3nc(O)n(c23)CC1C (configuration not stated),416,33,,
,CC(C)N1Cc2cccc3nc(O)n(c23)CC1C (configuration not stated),65,,Not Active,
122,CC1Cn2c(O)nc3cccc(c32)CN1C/C=C\c1ccccc1 (configuration not stated),388,3,,

IC50 [1] [µM],SMILES,CC50 [2] [µM],Selectivity index [3],IC50 [4],CC50 [5] [µM]
0.0015,Cc1cn([C@H]2C[C@H](N=[N+]=[N-])[C@@H](CO)O2)c(=O)[nH]c1=O [ZIDOVUDINE],9.3,6200,,
37,C=C(CC)CN1Cc2cccc3nc(O)n(c23)CC1C (configuration not stated),66,2,,
66,C=CCN1Cc2cccc3[nH]c(=O)n(c23)C[C@@H]1C,670,10,,
106,CC1Cn2c(O)nc3cccc(c32)CN1Cc1ccco1 (configuration not stated),529,5,,
22,CC(C)=CCN1Cc2cccc3nc(O)n(c23)C[C@H]1C,450,20,,
100,CCCCN1Cc2cccc3nc(O)n(c23)CC1C (configuration not stated),501,5,,
50,C=CCCN1Cc2cccc3nc(O)n(c23)CC1C (configuration not stated),552,11,,
62,C=C(Br)CN1Cc2cccc3nc(O)n(c23)CC1C (configuration not stated),416,7,,
,CC(C)OCCN1Cc2cccc3nc(O)n(c23)CC1C (configuration not stated),504,,Not Active,
,CC(C)=CCC/C(C)=C\CN1Cc2cccc3nc(O)n(c23)CC1C (configuration not stated),44,,Not Active,
4,CC(C)=CCN1Cc2cccc3nc(O)n(c23)C[C@@H]1C,427,105,,
,CC(=O)CN1Cc2cccc3nc(O)n(c23)CC1C (configuration not stated),760,,Not Active,
,C=C(CN1Cc2cccc3nc(O)n(c23)CC1C)C(=O)OCC (configuration not stated),3,,Not Active,
90,CCCN1Cc2cccc3[nH]c(=O)n(c23)CC1C (configuration not stated),722,8,,
,CC(C)=C(C)CN1Cc2cccc3nc(O)n(c23)CC1C (configuration not stated),> 876,,Not Active,
,COC(=O)/C=C/CN1Cc2cccc3nc(O)n(c23)CC1C (configuration not stated),252,,Not Active,
580,C#CCN1Cc2cccc3nc(O)n(c23)CC1C (configuration not stated),990,,,
58,C/C=C/CN1Cc2cccc3nc(O)n(c23)CC1C (configuration not stated),443,8,,
,C=C(Cc1ccccc1)CN1Cc2cccc3nc(O)n(c23)CC1C (configuration not stated),572,,Not Active,
,CC1Cn2c(O)nc3cccc(c32)CN1CC1=CCCCC1 (configuration not stated),212,,Not Active,
,C#CC(C)=CCN1Cc2cccc3nc(O)n(c23)CC1C (configuration not stated),707,,Not Active,
35,C/C=C\CN1Cc2cccc3nc(O)n(c23)CC1C (configuration not stated),560,16,,
71,C=CC(=C)CN1Cc2cccc3nc(O)n(c23)CC1C (configuration not stated),290,4,,
,CCN1Cc2cccc3nc(O)n(c23)CC1C (configuration not stated),592,,Not Active,

SMILES,IC50 [1] [µM],CC50 [2] [µM],Selectivity index [3],IC50 [4],CC50 [5] [µM]
C(=NC1CCCCC1)=NC1CCCCC1 [DICYCLOHEXYLCARBODIIMIDE],0.137,232,1693,,
